Values after ≈ are worked out from the molar mass of the structure shown. One block for each molecule: values may come before it.
Key:
Staphylococcus aureus [1] = test: Antibacterial activity against methicillin-sensitive Staphylococcus aureus ATCC 29213 after 16 to 20 hrs by broth microdilution method; format: functional
[2] = tested on: Staphylococcus epidermidis; test: Antibacterial activity against Staphylococcus epidermidis ATCC 35547 after 16 to 20 hrs by broth microdilution method; format: functional
[3] = tested on: Staphylococcus haemolyticus; test: Antibacterial activity against Staphylococcus haemolyticus ATCC 29970 after 16 to 20 hrs by broth microdilution method; format: functional
Streptococcus oralis = test: Antibacterial activity against Streptococcus oralis ATCC 9811 after 16 to 20 hrs by broth microdilution method; format: functional
Staphylococcus aureus [4] = test: Antibacterial activity against methicillin-resistant Staphylococcus aureus ATCC 27660 in po dosed ICR mouse peritonitis infection model assessed as survival rate administered at 1 hr post infection; format: functional; details: ATCC 27660, po
In short: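 Female ICR mice, 6–8 weeks, given 0.5 mL ip of S. aureus (final 5×10^7 cfu/mL in 5% mucin). Six mice per dose level; a single oral dose at 1 h post-infection.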

Staphylococcus aureus [5] = test: Antibacterial activity against mecA-positive, ciprofloxacin/gentamicin/oxacillin/penicillin/linezolid-resistant Staphylococcus aureus NRS120 after 16 to 20 hrs by broth microdilution method; format: functional
Bacillus cereus = test: Antibacterial activity against Bacillus cereus ATCC 13061 after 16 to 20 hrs by broth microdilution method; format: functional
Enterococcus faecium [6] = test: Antibacterial activity against vancomycin-susceptible Enterococcus faecium 119-39A clinical isolate after 16 to 20 hrs by broth microdilution method; format: functional
Streptococcus pyogenes = test: Antibacterial activity against Streptococcus pyogenes ATCC 49399 after 16 to 20 hrs by broth microdilution method; format: functional
Bacillus licheniformis = test: Antibacterial activity against Bacillus licheniformis ATCC 12759 after 16 to 20 hrs by broth microdilution method; format: functional
Enterococcus faecium [7] = test: Antibacterial activity against vancomycin-resistant Enterococcus faecium 106 clinical isolate after 16 to 20 hrs by broth microdilution method
Enterococcus faecium [8] = test: Antibacterial activity against Enterococcus faecium NCTC 7171 after 16 to 20 hrs by broth microdilution method; format: functional
Staphylococcus aureus [9] = test: Antibacterial activity against mecA-positive, ciprofloxacin/gentamicin/oxacillin/penicillin/linezolid-resistant Staphylococcus aureus NRS119 after 16 to 20 hrs by broth microdilution method; format: functional

MIC (Staphylococcus aureus [1]): ≥ 128 µg/mL
SMILES: Cc1ccc(S(=O)(=O)N2CCC(c3nc(-c4ccc(Oc5ccccc5)cc4)no3)CC2)cc1

MIC (Staphylococcus aureus [1]): ≥ 128 µg/mL
SMILES: Nc1cc(-c2nc(-c3ccc(Oc4ccc(F)cc4)cc3)no2)cnc1O

MIC (Staphylococcus aureus [1]): 2 µg/mL (≈ 4.01 µM)
SMILES: FC(F)(F)c1ccc(Oc2ccc(-c3noc(-c4n[nH]cc4I)n3)cc2)cc1

MIC (Staphylococcus aureus [1]): ≥ 128 µg/mL
SMILES: FC(F)(F)c1ccc(Oc2ccc(-c3noc(-c4c[nH]c5ncccc45)n3)cc2)cc1

MIC (Staphylococcus aureus [1]): ≥ 128 µg/mL
SMILES: NS(=O)(=O)c1ccc(-c2nc(-c3ccc(Oc4ccc(F)cc4)cc3)no2)cc1

SMILES: CC(=O)NC[C@H]1CN(c2ccc(N3CCOCC3)c(F)c2)C(=O)O1 [LINEZOLID]
MIC [2]: 1 µg/mL (≈ 2.96 µM)
MIC [3]: 2 µg/mL (≈ 5.93 µM)
MIC (Streptococcus oralis): 1 µg/mL (≈ 2.96 µM)
ED50 (Staphylococcus aureus [4]): 2.8 mg/kg
MIC (Staphylococcus aureus [5]): 32 µg/mL (≈ 94.9 µM)
MIC (Bacillus cereus): 1 µg/mL (≈ 2.96 µM)
MIC (Enterococcus faecium [6]): 2 µg/mL (≈ 5.93 µM)
MIC (Streptococcus pyogenes): 1 µg/mL (≈ 2.96 µM)
MIC (Bacillus licheniformis): 1 µg/mL (≈ 2.96 µM)
MIC (Enterococcus faecium [7]): 1 µg/mL (≈ 2.96 µM)
MIC (Enterococcus faecium [8]): 2 µg/mL (≈ 5.93 µM)
MIC (Staphylococcus aureus [9]): 32 µg/mL (≈ 94.9 µM)

MIC (Staphylococcus aureus [1]): ≥ 128 µg/mL
SMILES: O=C(Nc1c[nH]nc1-c1nc(-c2ccc(Oc3ccc(C(F)(F)F)cc3)cc2)no1)c1ccccn1

MIC (Staphylococcus aureus [1]): ≥ 128 µg/mL
SMILES: COc1ccc(-c2nc(-c3ccc(Oc4ccc(F)cc4)cc3)no2)cc1[N+](=O)[O-]

MIC (Staphylococcus aureus [1]): 2 µg/mL (≈ 5.46 µM)
SMILES: Oc1ccc(-c2nc(-c3ccc(Oc4ccc(F)cc4)cc3)no2)cc1F

MIC (Staphylococcus aureus [1]): 8 µg/mL (≈ 21.9 µM)
SMILES: Nc1c(F)cc(-c2nc(-c3ccc(Oc4ccccc4)cc3)no2)cc1F

— ChEMBL document CHEMBL3407479, “Structure-activity relationship for the oxadiazole class of antibiotics” (J Med Chem, 2015)
